Usually IC50 stands for the concentration at which inhibition is half-maximal. Usually Ki stands for a dissociation constant, usually derived from enzyme kinetics or from competition with a known ligand.

The values below come from ChEMBL document CHEMBL4402584, “Lead Optimization of Phthalazinone Phosphodiesterase Inhibitors as Novel Antitrypanosomal Compounds” (J Med Chem, 2020).

Molecules are shown by their SMILES.

One series relates to Trypanosoma brucei. The series can be described thus: Antitrypanosomal activity against Trypanosoma brucei Squib 427 assessed as reduction in parasite growth incubated for 72 hrs by resazurin dye based fluorimetric analysis. The class given is functional, organism-based. The conditions noted are these: Squib 427, 72 h. (In general: The colour change of resazurin is a common sign of viable cells or microbes.)

The target in series [1] is 3',5'-cyclic-AMP phosphodiesterase 4D (Homo sapiens, UniProt Q08499). The series is described as follows: Inhibition of human PDE4D2 expressed in Escherichia coli BL21 (DE3) using cAMP as substrate by PDELight HTS cAMP phosphodiesterase Kit based. A digest of the protocol: (§1)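 Recombinant catalytic domains, His-tag purified, then ion exchange and size exclusion, were tested with the PDELight HTS cAMP kit in stimulation buffer (50 mM Hepes, 100 mM NaCl, 10 mM MgCl2, 0.5 mM EDTA, 0.05 mg/ml BSA, pH 7.5). Dose-response curves gave Ki, expressed as pKi = −log10(Ki ÷ 1000000).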

Series [2] can be described thus: Cytotoxicity against human MRC5 SV2 cells assessed as reduction in cell viability incubated for 72 hrs by resazurin dye based fluorimetric assay. The conditions noted are these: MRC-5 SV2, 72 h. In short, it runs like this: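 MRC-5 SV2 fibroblasts grown in Earl's MEM with 5% FBSi, L-glutamine and bicarbonate; 1×10^4 cells/well treated 72 h at 37 °C, 5% CO2; resazurin viability read fluorimetrically (ex 550, em 590 nm). Five 4-fold dilutions from a 64 µM top concentration; IC50 derived from % viability reduction vs untreated wells; tamoxifen as reference.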

Series [3] is described as follows: Metabolic stability in mouse microsomes assessed as compound remaining at 5 uM incubated for 30 mins by UPLC-MS/MS analysis. Type of series: ADME, Microsome. To be noted: for remaining at 0.5 h, 5 µM: read-out: Stability; for Stability: 0.5 h, 5 µM. A digest of the protocol:
(§2)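 Compound at 5 µM incubated with 0.5 mg/mL male liver microsomes in potassium phosphate buffer, started with 1 mM NADPH (CYP phase I). Aliquots quenched in cold acetonitrile containing tolbutamide, centrifuged at 4 °C, supernatant analysed by LC-MS. Results given as % parent remaining relative to time 0; mean of at least two experiments; diclofenac as control.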

In series [4] the target is T1, Class 1 phosphodiesterase PDEB1 (Trypanosoma brucei, UniProt Q8WQX9).
T1 sequence (Q8WQX9 whole entry): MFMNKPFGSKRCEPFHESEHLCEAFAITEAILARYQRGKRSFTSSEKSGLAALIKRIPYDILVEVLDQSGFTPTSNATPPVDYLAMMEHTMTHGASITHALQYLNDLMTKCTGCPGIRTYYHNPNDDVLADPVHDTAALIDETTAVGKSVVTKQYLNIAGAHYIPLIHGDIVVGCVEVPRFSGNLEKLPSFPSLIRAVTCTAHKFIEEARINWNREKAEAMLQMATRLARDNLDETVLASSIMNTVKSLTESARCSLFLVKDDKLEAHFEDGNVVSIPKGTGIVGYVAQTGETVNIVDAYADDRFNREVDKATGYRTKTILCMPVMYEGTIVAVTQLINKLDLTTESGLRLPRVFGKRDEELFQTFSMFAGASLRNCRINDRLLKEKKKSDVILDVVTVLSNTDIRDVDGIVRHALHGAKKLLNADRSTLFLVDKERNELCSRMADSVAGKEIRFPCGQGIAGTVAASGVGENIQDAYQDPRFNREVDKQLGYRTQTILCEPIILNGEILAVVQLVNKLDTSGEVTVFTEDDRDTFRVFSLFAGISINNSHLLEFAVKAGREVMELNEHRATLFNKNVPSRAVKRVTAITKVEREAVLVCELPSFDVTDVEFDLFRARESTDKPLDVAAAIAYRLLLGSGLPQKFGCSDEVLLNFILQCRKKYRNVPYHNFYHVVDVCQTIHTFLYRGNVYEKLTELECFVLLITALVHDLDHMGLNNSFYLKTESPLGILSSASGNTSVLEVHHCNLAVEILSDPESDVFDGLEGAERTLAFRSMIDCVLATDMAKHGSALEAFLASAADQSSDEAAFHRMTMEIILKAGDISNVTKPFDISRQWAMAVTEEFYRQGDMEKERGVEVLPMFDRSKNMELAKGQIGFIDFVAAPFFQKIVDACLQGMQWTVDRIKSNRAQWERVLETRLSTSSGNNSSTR
The series can be described thus: Inhibition of Trypanosoma brucei PDEB1 (565 to 918 residues) expressed in Escherichia coli BL21 (DE3) using cAMP as substrate by PDELight HTS cAMP phosphodiesterase Kit based. A digest of the protocol:
as §1

A short description of series [5]: Metabolic stability in human microsomes assessed as compound remaining at 5 uM incubated for 30 mins by UPLC-MS/MS analysis. The conditions noted are these: for Stability: 0.5 h, 5 µM. The class given is ADME, Microsome. A digest of the protocol:
as §2

Sequence of 3',5'-cyclic-AMP phosphodiesterase 4D (Q08499 whole entry, the tested form may be a part): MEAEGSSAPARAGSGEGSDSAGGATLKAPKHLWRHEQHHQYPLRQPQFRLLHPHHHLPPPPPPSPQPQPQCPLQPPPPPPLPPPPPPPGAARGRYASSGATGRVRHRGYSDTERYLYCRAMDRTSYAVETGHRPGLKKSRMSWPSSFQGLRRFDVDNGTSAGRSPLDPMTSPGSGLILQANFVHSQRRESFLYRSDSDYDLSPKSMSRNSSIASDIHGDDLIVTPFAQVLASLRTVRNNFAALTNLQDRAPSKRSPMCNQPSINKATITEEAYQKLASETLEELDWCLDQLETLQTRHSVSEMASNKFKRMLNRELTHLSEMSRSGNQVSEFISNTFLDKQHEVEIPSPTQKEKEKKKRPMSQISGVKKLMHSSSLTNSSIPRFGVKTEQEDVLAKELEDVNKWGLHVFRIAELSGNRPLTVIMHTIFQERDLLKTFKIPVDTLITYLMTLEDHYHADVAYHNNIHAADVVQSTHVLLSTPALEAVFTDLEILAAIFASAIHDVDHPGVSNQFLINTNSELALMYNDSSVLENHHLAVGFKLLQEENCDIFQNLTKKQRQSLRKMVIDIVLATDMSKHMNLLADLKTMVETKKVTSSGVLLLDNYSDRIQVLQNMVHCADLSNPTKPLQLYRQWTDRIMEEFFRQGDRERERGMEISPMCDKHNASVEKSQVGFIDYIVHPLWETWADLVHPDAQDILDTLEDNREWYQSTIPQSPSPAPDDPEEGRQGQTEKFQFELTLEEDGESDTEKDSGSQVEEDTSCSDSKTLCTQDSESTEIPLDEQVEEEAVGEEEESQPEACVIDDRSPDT

Consider `COc1ccc(C2=NN(C3CCN(C(=O)CN4C(=O)CC(C)(C)CC4=O)CC3)C(=O)[C@@H]3CC=CC[C@H]23)cc1OC`, for which the IC50 was 0.447 µM in the series with Trypanosoma brucei and 44.7 µM in series [2]. In addition, the figures for the inhibition constant Ki in series [1] and in series [4] were 123 pM and 0.0437 µM, respectively. For the same compound, the remaining at 0.5 h, 5 µM in series [3] was 6.7%. Further, the Stability entry in series [5] was “Stable”.

Regarding `Nc1nc(N2CCC(N3N=C(c4ccc(F)c(F)c4)[C@H]4CC=CC[C@H]4C3=O)CC2)c2ccsc2n1` (relative stereo), the concentration for half-maximal inhibition (IC50) in the series on Trypanosoma brucei was 1.91 µM; in series [2], 64.6 µM. In addition, the Stability result in series [3] and in series [5] was “Stable” throughout. The compound further showed an inhibitory constant (Ki) in series [4] greater than 8.32 µM.

For `COc1ccc(C2=NN(C3CCN(C(=O)CN4C(=O)CC5(CCCCC5)CC4=O)CC3)C(=O)[C@@H]3CC=CC[C@H]23)cc1OC`, the IC50 was 0.479 µM with Trypanosoma brucei and 31.6 µM in series [2]. Moreover, the inhibition constant (Ki) is 155 pM in series [1] and 0.0309 µM in series [4]. For the same compound, the Stability result in series [3] and in series [5] was “Stable” throughout.

Regarding `O=C(CN1C(=O)CC2(CCCCC2)CC1=O)N1CCC(N2N=C(c3ccc(F)c(F)c3)[C@H]3CCCC[C@H]3C2=O)CC1`, the half-inhibitory concentration (IC50) in the series on Trypanosoma brucei was 7.59 µM; in series [2], 64.6 µM. Also, the Stability entry in series [3] and in series [5] was “Stable” each time. In addition, in series [4], the inhibition constant (Ki) was greater than 6.92 µM.

Consider `CC1(C)CC(=O)N(CC(=O)N2CCC(N3N=C(c4ccc(OC(F)F)c(OC(F)F)c4)[C@H]4CCCC[C@H]4C3=O)CC2)C(=O)C1`, for which the IC50 with Trypanosoma brucei is 6.46 µM; in series [2], 64.6 µM. Also, the Stability entry in series [3] and in series [5] was “Stable” each time. Further, in series [4], the inhibition constant (Ki) is greater than 1.58 µM.

With `Nc1nc(N2CCC(N3N=C(c4ccc(F)cc4)[C@H]4CC=CC[C@H]4C3=O)CC2)c2ccsc2n1` (relative stereo), the IC50 with Trypanosoma brucei is 2.09 µM; in series [2] it was 64.6 µM. For the same compound, the Stability entry in series [3] and in series [5] was “Stable” throughout. The compound further gave a Ki in series [4] greater than 9.33 µM.

For the compound `O=C1[C@@H]2CC=CC[C@@H]2C(c2ccc(F)c(F)c2)=NN1C1CCN(c2ncnc3ccsc23)CC1`, the IC50 with Trypanosoma brucei is 13.2 µM; in series [2], 38 µM. Besides, the Stability entry in series [3] and in series [5] was “Stable” each time. Besides, the inhibitory constant (Ki) in series [4] is greater than 5.62 µM.

For the compound `O=C(CN1C(=O)CC2(CCCCC2)CC1=O)N1CCC(N2N=C(c3ccc(F)c(F)c3)[C@H]3CC=CC[C@H]3C2=O)CC1` (relative stereo), the 50% inhibitory concentration (IC50) was 33.1 µM in the series on Trypanosoma brucei and 64.6 µM in series [2]. The Stability result in series [3] and in series [5] was “Stable” throughout. The Ki in series [4] is greater than 4.57 µM.

In the case of `COc1ccc(C2=NN(C3CCN(C(=O)CN4C(=O)CCC4=O)CC3)C(=O)[C@@H]3CC=CC[C@H]23)cc1OC`, the results for the half-maximal inhibitory concentration (IC50) (in the series with Trypanosoma brucei; in series [2]) were 1.86 µM and 64.6 µM, respectively. Besides, the values for the Ki in series [1] and in series [4] were 61.7 pM and 0.0209 µM, respectively. The remaining at 0.5 h, 5 µM in series [3] amounted to 43%; in series [5] (read-out: Stability) it was 89%.

For the compound `COc1ccc(C2=NN(C3CCN(C(=O)CN4C(=O)CC(C)(C)CC4=O)CC3)C(=O)[C@@H]3CCCC[C@H]23)cc1OC`, the IC50 in the series with Trypanosoma brucei is 1.95 µM; in series [2], 56.2 µM. The inhibition constant (Ki) in series [1] is 162 pM; in series [4], 0.0851 µM. Further, the Stability entry in series [3] and in series [5] was “Stable” throughout.

Consider `COc1ccc(C2=NN(C3CN(C(=O)CN4C(=O)CC5(CCCCC5)CC4=O)C3)C(=O)[C@@H]3CC=CC[C@H]23)cc1OC`, for which the IC50 is 1.15 µM with Trypanosoma brucei and 64.6 µM in series [2]. In addition, the Ki was 851 pM in series [1] and 0.0912 µM in series [4]. Besides, the Stability result in series [3] and in series [5] was “Stable” each time.

On to `COc1ccc(C2=NN(C3CN(C(=O)CN4C(=O)CC5(CCCC5)CC4=O)C3)C(=O)[C@@H]3CC=CC[C@H]23)cc1OC`, for which the figures for the IC50 (in the series on Trypanosoma brucei; in series [2]) were 2.51 µM and 64.6 µM, respectively. Besides, the Ki in series [1] was 676 pM; in series [4] it was 0.17 µM.

As to `COc1ccc(C2=NN(C3CCN(c4nc(N)nc5sccc45)CC3)C(=O)[C@@H]3CC=CC[C@H]23)cc1OC`, the IC50 is 0.468 µM in the series on Trypanosoma brucei and 64.6 µM in series [2]. Moreover, the Ki is 355 pM in series [1] and 0.0427 µM in series [4].

As to `COc1ccc(C2=NN(C3CCN(c4nc(N)c5sccc5n4)CC3)C(=O)[C@@H]3CC=CC[C@H]23)cc1OC`, the values for the half-maximal inhibitory concentration (IC50) (with Trypanosoma brucei; in series [2]) were 1.78 µM and 64.6 µM, respectively. The Ki in series [1] is 676 pM; in series [4] it was 0.339 µM. In addition, the Stability result in series [3] and in series [5] was “Stable” in each case.

As to `O=C1[C@@H]2CC=CC[C@@H]2C(c2ccc(OC(F)F)c(OC(F)F)c2)=NN1C1CCN(c2ncnc3ccsc23)CC1`, the IC50 in the series on Trypanosoma brucei was 6.76 µM; in series [2], 64.6 µM. The Stability entry in series [3] and in series [5] was “Stable” each time. For the same compound, the Ki in series [4] is greater than 2.14 µM.
